Measurements taken from ChEMBL document CHEMBL4138173, “Molecular docking, design, synthesis and antifungal activity study of novel triazole derivatives” (2018).
Converted amounts (≈) assume the structure as drawn. The source made the active and inactive calls. No cut-off for these calls is given here.

Experiments:
Candida albicans [1] = assay: Antifungal activity against Candida albicans SC5314 after 24 hrs; type: functional; conditions: SC5314, 24 h
How it was run: (§1)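 Broth dilution MIC per NCCLS recommendations. Compounds were dissolved in DMSO in growth medium, then inoculated and incubated at 35 °C, with growth read at 24 h for C. albicans. MIC80 is the first well showing about 80% growth reduction versus the drug-free well. Values are the mean of three replicate tests.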

Cryptococcus neoformans = assay: Antifungal activity against Cryptococcus neoformans after 72 hrs; type: functional
How it was run: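 NCCLS-based broth dilution against C. neoformans. Test agents were in DMSO in growth medium, inoculated and held at 35 °C, and MIC80 was read at 72 h. MIC80 is the first well with roughly 80% less growth than the drug-free well. Each value averages three replicate tests.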

Aspergillus fumigatus = assay: Antifungal activity against Aspergillus fumigatus after 5 to 7 days; type: functional
How it was run: (§2)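 Filamentous fungi were tested by broth dilution following NCCLS recommendations. Compounds were dissolved in DMSO in growth medium, inoculated and incubated at 35 °C, with MIC80 read after 5–7 days. MIC80 is the first well with approximately 80% growth reduction relative to the drug-free well. Results are the mean of three replicates.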

Candida albicans [2] = assay: Antifungal activity against Candida albicans SCY0109 after 24 hrs; type: functional; conditions: SCY0109, 24 h; how it was run: as §1
Nakaseomyces glabratus = assay: Antifungal activity against Candida glabrata after 5 to 7 days; type: functional
Pichia kudriavzevii = assay: Antifungal activity against Candida krusei after 5 to 7 days; type: functional
How it was run: (§3)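 MIC measured by broth dilution per NCCLS recommendations. Compounds were dissolved in DMSO in growth medium, inoculated and incubated at 35 °C. MIC80 is the first well with approximately 80% lower growth than the drug-free well. Values are the mean of three replicate tests.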

Trichophyton rubrum = assay: Antifungal activity against Trichophyton rubrum after 5 to 7 days; type: functional
How it was run: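 Broth dilution per NCCLS recommendations against an ATCC strain; compounds dissolved in DMSO in growth medium; incubated at 35 °C. MIC80 is the first well with about 80% growth reduction versus the drug-free well, read at 5–7 days for filamentous fungi. Values are the mean of three replicate tests.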

Candida parapsilosis = assay: Antifungal activity against Candida parapsilosis after 5 to 7 days; type: functional; conditions: Lodderomyces parapsilosis
Nannizzia gypsea = assay: Antifungal activity against Microsporum gypseum after 5 to 7 days; type: functional; how it was run: as §2
Candida tropicalis = assay: Antifungal activity against Candida tropicalis after 24 hrs; type: functional; how it was run: as §3
Candida albicans [3] = assay: Antifungal activity against Candida albicans SC5314 infected in ICR mouse assessed as increase in host survival at 1 mg/kg, po qd for 7 days starting from 2 hrs post infection measured up to 20 days; type: functional, organism-based
How it was run: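 Male ICR mice (18–22 g, ten per group) were immunosuppressed with intraperitoneal cyclophosphamide 100 mg/kg once daily for 3 days. They were then infected with 0.4 ml of […] C. albicans SC5314. Oral dosing in 0.5% carboxymethylcellulose suspension began 2 h post-infection, with vehicle-only controls. Read-out was mean survival days over 20 days.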

## C[C@@H](n1cc(-c2ccc(Cl)cc2)nn1)[C@](O)(Cn1cncn1)c1ccc(F)cc1F
Candida albicans [1]
  MIC80: 0.125 µg/mL (≈ 0.29 µM)
Cryptococcus neoformans
  MIC80: 0.0156 µg/mL (≈ 0.0362 µM)
Aspergillus fumigatus
  MIC80: 32 µg/mL (≈ 74.3 µM)

## C[C@@H](N1CCOCC1)[C@](O)(Cn1cncn1)c1ccc(F)cc1F
Candida albicans [1]
  MIC80: 0.0312 µg/mL (≈ 0.0924 µM)
Cryptococcus neoformans
  MIC80: 0.0156 µg/mL (≈ 0.0461 µM)
Aspergillus fumigatus
  MIC80: 0.125 µg/mL (≈ 0.369 µM)
Candida albicans [2]
  MIC80: 0.0156 µg/mL (≈ 0.0461 µM)
Nakaseomyces glabratus
  MIC80: 0.0312 µg/mL (≈ 0.0924 µM)
Pichia kudriavzevii
  MIC80: 0.5 µg/mL (≈ 1.48 µM)
Trichophyton rubrum
  MIC80: 0.0625 µg/mL (≈ 0.185 µM)
Candida parapsilosis
  MIC80: 0.0625 µg/mL (≈ 0.185 µM)
Nannizzia gypsea
  MIC80: 0.0625 µg/mL (≈ 0.185 µM)
Candida tropicalis
  MIC80: 0.5 µg/mL (≈ 1.48 µM)
Candida albicans [3]
  Activity: Active

## CCN[C@H](C)[C@](O)(Cn1cncn1)c1ccc(F)cc1F
Candida albicans [1]
  MIC80: 0.5 µg/mL (≈ 1.69 µM)
Cryptococcus neoformans
  MIC80: 0.5 µg/mL (≈ 1.69 µM)
Aspergillus fumigatus
  MIC80: 32 µg/mL (≈ 108 µM)

## C[C@@H](NCC1CC1)[C@](O)(Cn1cncn1)c1ccc(F)cc1F
Candida albicans [1]
  MIC80: 0.125 µg/mL (≈ 0.388 µM)
Cryptococcus neoformans
  MIC80: 0.125 µg/mL (≈ 0.388 µM)
Aspergillus fumigatus
  MIC80: 8 µg/mL (≈ 24.8 µM)

## C[C@@H](NCc1ccccc1)[C@](O)(Cn1cncn1)c1ccc(F)cc1F
Candida albicans [1]
  MIC80: 0.0312 µg/mL (≈ 0.0872 µM)
Cryptococcus neoformans
  MIC80: 0.125 µg/mL (≈ 0.349 µM)
Aspergillus fumigatus
  MIC80: 1 µg/mL (≈ 2.79 µM)

## C[C@@H](N(Cc1ccccc1)C1CC1)[C@](O)(Cn1cncn1)c1ccc(F)cc1F
Candida albicans [1]
  MIC80: 8 µg/mL (≈ 20.1 µM)
Cryptococcus neoformans
  MIC80: 8 µg/mL (≈ 20.1 µM)
Aspergillus fumigatus
  MIC80: 8 µg/mL (≈ 20.1 µM)

## CCCCN[C@H](C)[C@](O)(Cn1cncn1)c1ccc(F)cc1F
Candida albicans [1]
  MIC80: 0.125 µg/mL (≈ 0.385 µM)
Cryptococcus neoformans
  MIC80: 0.125 µg/mL (≈ 0.385 µM)
Aspergillus fumigatus
  MIC80: 8 µg/mL (≈ 24.7 µM)

## COc1ccc(-c2cn([C@H](C)[C@](O)(Cn3cncn3)c3ccc(F)cc3F)nn2)cc1
Candida albicans [1]
  MIC80: 0.125 µg/mL (≈ 0.293 µM)
Cryptococcus neoformans
  MIC80: 0.0625 µg/mL (≈ 0.147 µM)
Aspergillus fumigatus
  MIC80: > 64 µg/mL

## C[C@@H](N=[N+]=[N-])[C@](O)(Cn1cncn1)c1ccc(F)cc1F
Candida albicans [1]
  MIC80: 0.0156 µg/mL (≈ 0.053 µM)
Cryptococcus neoformans
  MIC80: 0.0625 µg/mL (≈ 0.212 µM)
Aspergillus fumigatus
  MIC80: 8 µg/mL (≈ 27.2 µM)

## CCCN[C@H](C)[C@](O)(Cn1cncn1)c1ccc(F)cc1F
Candida albicans [1]
  MIC80: 0.125 µg/mL (≈ 0.403 µM)
Cryptococcus neoformans
  MIC80: 0.0625 µg/mL (≈ 0.201 µM)
Aspergillus fumigatus
  MIC80: 8 µg/mL (≈ 25.8 µM)

## CCCN(C1CC1)[C@H](C)[C@](O)(Cn1cncn1)c1ccc(F)cc1F
Candida albicans [1]
  MIC80: 1 µg/mL (≈ 2.85 µM)
Cryptococcus neoformans
  MIC80: 2 µg/mL (≈ 5.71 µM)
Aspergillus fumigatus
  MIC80: 8 µg/mL (≈ 22.8 µM)

## CCC(C)N[C@H](C)[C@](O)(Cn1cncn1)c1ccc(F)cc1F (some centres undefined)
Candida albicans [1]
  MIC80: 0.125 µg/mL (≈ 0.385 µM)
Cryptococcus neoformans
  MIC80: 0.125 µg/mL (≈ 0.385 µM)
Aspergillus fumigatus
  MIC80: 4 µg/mL (≈ 12.3 µM)

## C[C@@H](NC1CCCCC1)[C@](O)(Cn1cncn1)c1ccc(F)cc1F
Candida albicans [1]
  MIC80: 0.5 µg/mL (≈ 1.43 µM)
Cryptococcus neoformans
  MIC80: 0.5 µg/mL (≈ 1.43 µM)
Aspergillus fumigatus
  MIC80: 8 µg/mL (≈ 22.8 µM)

## C[C@@H](NC1CC1)[C@](O)(Cn1cncn1)c1ccc(F)cc1F
Candida albicans [1]
  MIC80: 0.0156 µg/mL (≈ 0.0506 µM)
Cryptococcus neoformans
  MIC80: 0.0156 µg/mL (≈ 0.0506 µM)
Aspergillus fumigatus
  MIC80: 1 µg/mL (≈ 3.24 µM)
Candida albicans [2]
  MIC80: 0.0078 µg/mL (≈ 0.0253 µM)
Nakaseomyces glabratus
  MIC80: 0.0156 µg/mL (≈ 0.0506 µM)
Pichia kudriavzevii
  MIC80: 0.5 µg/mL (≈ 1.62 µM)
Trichophyton rubrum
  MIC80: 0.0625 µg/mL (≈ 0.203 µM)
Candida parapsilosis
  MIC80: 0.25 µg/mL (≈ 0.811 µM)
Nannizzia gypsea
  MIC80: 0.125 µg/mL (≈ 0.405 µM)
Candida tropicalis
  MIC80: 0.5 µg/mL (≈ 1.62 µM)

## CCN1CCN([C@H](C)[C@](O)(Cn2cncn2)c2ccc(F)cc2F)CC1
Candida albicans [1]
  MIC80: 2 µg/mL (≈ 5.47 µM)
Cryptococcus neoformans
  MIC80: 2 µg/mL (≈ 5.47 µM)
Aspergillus fumigatus
  MIC80: 64 µg/mL (≈ 175 µM)

## CCN(C1CC1)[C@H](C)[C@](O)(Cn1cncn1)c1ccc(F)cc1F
Candida albicans [1]
  MIC80: 1 µg/mL (≈ 2.97 µM)
Cryptococcus neoformans
  MIC80: 1 µg/mL (≈ 2.97 µM)
Aspergillus fumigatus
  MIC80: > 64 µg/mL

## Cc1ccc(CN(C2CC2)[C@H](C)[C@](O)(Cn2cncn2)c2ccc(F)cc2F)cc1
Candida albicans [1]
  MIC80: 8 µg/mL (≈ 19.4 µM)
Cryptococcus neoformans
  MIC80: 5 µg/mL (≈ 12.1 µM)
Aspergillus fumigatus
  MIC80: > 64 µg/mL

## C[C@@H](n1cc(-c2ccccc2F)nn1)[C@](O)(Cn1cncn1)c1ccc(F)cc1F
Candida albicans [1]
  MIC80: 0.125 µg/mL (≈ 0.302 µM)
Cryptococcus neoformans
  MIC80: 0.125 µg/mL (≈ 0.302 µM)
Aspergillus fumigatus
  MIC80: 32 µg/mL (≈ 77.2 µM)

## C[C@@H](N(Cc1ccc(Cl)cc1)C1CC1)[C@](O)(Cn1cncn1)c1ccc(F)cc1F
Candida albicans [1]
  MIC80: 8 µg/mL (≈ 18.5 µM)
Cryptococcus neoformans
  MIC80: 4 µg/mL (≈ 9.24 µM)
Aspergillus fumigatus
  MIC80: > 64 µg/mL

## C[C@@H](n1cc(CN)nn1)[C@](O)(Cn1cncn1)c1ccc(F)cc1F
Candida albicans [1]
  MIC80: 0.25 µg/mL (≈ 0.716 µM)
Cryptococcus neoformans
  MIC80: 0.25 µg/mL (≈ 0.716 µM)
Aspergillus fumigatus
  MIC80: > 64 µg/mL

## COCCCN[C@H](C)[C@](O)(Cn1cncn1)c1ccc(F)cc1F
Candida albicans [1]
  MIC80: 0.25 µg/mL (≈ 0.734 µM)
Cryptococcus neoformans
  MIC80: 0.5 µg/mL (≈ 1.47 µM)
Aspergillus fumigatus
  MIC80: 2 µg/mL (≈ 5.88 µM)

## C[C@@H](n1cc(C2CC2)nn1)[C@](O)(Cn1cncn1)c1ccc(F)cc1F
Candida albicans [1]
  MIC80: 0.0625 µg/mL (≈ 0.173 µM)
Cryptococcus neoformans
  MIC80: 0.0625 µg/mL (≈ 0.173 µM)
Aspergillus fumigatus
  MIC80: 32 µg/mL (≈ 88.8 µM)

## C[C@@H](n1cc(-c2cccnc2)nn1)[C@](O)(Cn1cncn1)c1ccc(F)cc1F
Candida albicans [1]
  MIC80: 0.5 µg/mL (≈ 1.26 µM)
Cryptococcus neoformans
  MIC80: 1 µg/mL (≈ 2.52 µM)
Aspergillus fumigatus
  MIC80: > 64 µg/mL
